How the values were obtained:
[1] = Ratio of effective dose of morphine at 24 hr after antagonism treatment by icv administration (4.8 nmol) divided by its control ED50; format: functional
In short: (§1)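 Mice, radiant heat tail-flick. Antagonist given icv at 4.8 nmol/mouse. At the stated interval afterwards, morphine was given sc and the test read 30 min later. Morphine ED50 after treatment was divided by control ED50. 95% confidence limits come from three or four animals.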

[2] = Ratio of effective dose of morphine at 24 hr after antagonism treatment by sc administration divided by its control; format: functional
In short: (§2)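 Mice, radiant heat tail-flick. Antagonist given sc at 5 mg/kg. At the stated interval, sc morphine was given 30 min before testing. Post-treatment morphine ED50 was divided by control ED50. 95% confidence limits come from three or four animals.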

[3] = Ratio of effective dose of morphine at 30 min after antagonism treatment by sc administration divided by its control; format: functional; in short: as §2
Mu-type opioid receptor [4] = biological target: Mu-type opioid receptor (Cavia porcellus, UniProt P97266); test: Inhibitory concentration against mu-opioid receptor in guinea pig ileum; format: tissue-based
Sequence of Mu-type opioid receptor (Cavia porcellus, UniProt P97266) (P97266 whole entry): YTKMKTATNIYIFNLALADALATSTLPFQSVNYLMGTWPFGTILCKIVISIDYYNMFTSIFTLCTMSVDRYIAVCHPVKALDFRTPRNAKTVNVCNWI
In short: (§3)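 Electrically stimulated guinea pig ileum longitudinal muscle or mouse vas deferens. Agonist IC50 for inhibition of the stimulated response was determined as described previously.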

Mus musculus [5] = test: Equivalent antagonist potencies of compound was measured after 24 hr of icv administration; format: functional
[6] = Inhibitory concentration of morphine determined after treating with conjugate for 60 min of guinea pig ileum then divided by control IC50 in same preparation; format: functional
In short: (§4)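 Electrically stimulated guinea pig ileum was incubated with conjugate (1 × 10^-6 M) for 60 min, then washed ≥40 times with buffer. The agonist IC50 (ethylketazocine or morphine) was then divided by the control IC50 in the same preparation. Assays were run in triplicate, with se reported.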

Mus musculus [7] = test: Equivalent antagonist potencies of compound was measured after 24 hr of sc administration; format: functional
[8] = Ratio of effective dose of morphine at 2 hr after antagonist treatment by icv administration (4.8 nmol) divided by its control; format: functional; in short: as §1
[9] = Inhibitory concentration of ethylketazocine determined after treating with conjugate for 60 min of guinea pig ileum then divided by control IC50 in same preparation; format: functional; in short: as §4
[10] = Ratio of effective dose of morphine at 72 hr after antagonism treatment by icv administration (4.8 nmol) divided by its control ED50; format: functional; in short: as §1
Mu-type opioid receptor [11] = biological target: Mu-type opioid receptor (Mus musculus, UniProt P42866); test: Inhibitory concentration against mu-opioid receptor in mouse vas deferens; in short: as §3
Sequence of Mu-type opioid receptor (Mus musculus, UniProt P42866) (P42866 whole entry): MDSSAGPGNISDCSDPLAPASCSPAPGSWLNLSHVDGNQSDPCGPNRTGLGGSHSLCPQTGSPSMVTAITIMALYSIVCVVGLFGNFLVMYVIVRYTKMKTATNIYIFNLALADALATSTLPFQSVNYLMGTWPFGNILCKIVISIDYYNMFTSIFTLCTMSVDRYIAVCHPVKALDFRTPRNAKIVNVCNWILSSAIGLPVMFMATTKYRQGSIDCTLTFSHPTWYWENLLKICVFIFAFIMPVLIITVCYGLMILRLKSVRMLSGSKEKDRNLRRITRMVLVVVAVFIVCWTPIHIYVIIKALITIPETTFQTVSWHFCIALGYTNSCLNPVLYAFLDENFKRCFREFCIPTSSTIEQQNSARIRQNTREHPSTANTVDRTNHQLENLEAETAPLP

[12] = Ratio of Equivalent antagonist potencies after 24 hr of icv administration/Equivalent antagonist potencies after 24 hr of sc administration was determined; format: functional
[13] = Ratio of effective dose of morphine at 48 hr after antagonism treatment by icv administration in mouse (4.8 nmol) divided by its control ED50; format: functional
In short: (§5)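 Mice got antagonist icv at 4.8 nmol/mouse. At set times afterwards, morphine was given sc, and radiant heat tail-flick antinociception was measured 30 min later. The morphine ED50 was divided by the control ED50. Results are given with 95% confidence limits from three or four animals.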

[14] = (§6) Ratio of effective dose of morphine at 24 hr after antagonism treatment by icv administration in mouse (4.8 nmol) divided by its control ED50; format: functional; in short: as §5
[15] = (§7) Ratio of effective dose of morphine at 24 hr after antagonism treatment by sc administration in mouse divided by its control; format: functional
In short: (§8)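 Mice got antagonist sc at 5 mg/kg. At 30 min or 24 h, sc morphine was given 30 min before radiant heat tail-flick testing. The morphine ED50 was divided by the control ED50, with 95% confidence limits from three or four animals.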

[16] = (§9) Ratio of effective dose of morphine at 30 min after antagonism treatment by sc administration in mouse divided by its control; format: functional; in short: as §8
Mus musculus [17] = test: Equivalent antagonist potencies of compound was measured after 24 hr of sc administration; antagonist dose; format: functional
[18] = Ratio of effective dose of morphine at 72 hr after antagonism treatment by icv administration in mouse (4.8 nmol) divided by its control ED50; format: functional; in short: as §5
[19] = (§10) Ratio of effective dose of morphine at 2 hr after antagonist treatment by icv administration in mouse (4.8 nmol) divided by its control; format: functional; in short: as §5
Mus musculus [20] = test: Equivalent antagonist potencies of compound was measured after 24 hr of icv administration; antagonist dose; format: functional
Mus musculus [21] = test: as §6; format: functional; in short: as §5
Mus musculus [22] = test: as §7; format: functional; in short: as §8
Mus musculus [23] = test: as §9; format: functional; in short: as §8
Mus musculus [24] = test: as §10; format: functional; in short: as §5
[25] = Ratio of effective dose of morphine at 24 hr after antagonism treatment by icv administration in mice (4.8 nmol) divided by its control ED50; format: functional; in short: as §5
Mus musculus [26] = test: Equivalent antagonist potencies of compound was measured after 24 hr of icv administration in mice; antagonist dose; format: functional
[27] = Ratio of Equivalent antagonist potencies after 24 hr of icv administration/Equivalent antagonist potencies after 24 hr of sc administration in mice was determined; format: functional
Mus musculus [28] = test: Equivalent antagonist potencies of compound was measured after 24 hr of sc administration in mice; antagonist dose; format: functional
[29] = Ratio of effective dose of morphine at 2 hr after antagonist treatment by icv administration in mice (4.8 nmol) divided by its control; format: functional; in short: as §5
[30] = Ratio of effective dose of morphine at 30 min after antagonism treatment by sc administration in mice divided by its control; format: functional; in short: as §8
[31] = Ratio of effective dose of morphine at 24 hr after antagonism treatment by sc administration in mice divided by its control); format: functional; in short: as §8

Compound: COC(=O)/C=C/C(=O)N[C@@H]1CC[C@@]2(O)[C@H]3Cc4ccc(O)c5c4[C@@]2(CCN3CC2CC2)[C@H]1O5
- Ratio [1]: 6.6
- Ratio [2]: 3.9
- Ratio [3]: 3.9
- IC50 (Mu-type opioid receptor [4]): 4.8 nM
- Inhibition (Mus musculus [5]): 0.034 µM/kg
- Ratio [6]: 19.5
- Inhibition (Mus musculus [7]): 2.5 µM/kg
- Ratio [8]: 9.7
- Ratio [9]: 1.1
- Ratio [10]: 2.4
- IC50 (Mu-type opioid receptor [11]): 82 nM
- Ratio [12]: 74

Compound: COC(=O)CC(SCC(N)C(=O)O)C(=O)N[C@@H]1CC[C@@]2(O)[C@H]3Cc4ccc(O)c5c4[C@@]2(CCN3CC2CC2)[C@H]1O5 (stereo not given in full)
- IC50 (Mu-type opioid receptor [4]): 22 nM
- Ratio [13]: 2.8
- Ratio [14]: 42.2
- Ratio [15]: 1.3
- Ratio [16]: 1.4
- Inhibition (Mus musculus [17]): 5 µM/kg
- Ratio [6]: 1.7
- Ratio [9]: 1
- IC50 (Mu-type opioid receptor [11]): 140 nM
- Ratio [18]: 1.3
- Ratio [19]: 4.8
- Inhibition (Mus musculus [20]): 0.004 µM/kg
- Ratio [12]: 1250

Compound: NC(CSCC(=O)N[C@@H]1CC[C@@]2(O)[C@H]3Cc4ccc(O)c5c4[C@@]2(CCN3CC2CC2)[C@H]1O5)C(=O)O (stereo not given in full)
- Ratio (Mus musculus [21]): 0.57
- Ratio (Mus musculus [22]): 1.3
- Ratio (Mus musculus [23]): 3
- Ratio (Mus musculus [24]): 3

Compound: COC(=O)CC(SCC(NC(=O)CCC(N)C(=O)O)C(=O)NCC(=O)O)C(=O)N[C@@H]1CC[C@@]2(O)[C@H]3Cc4ccc(O)c5c4[C@@]2(CCN3CC2CC2)[C@H]1O5 (stereo not given in full)
- Ratio [25]: 6.3
- IC50 (Mu-type opioid receptor [4]): 41 nM
- Inhibition (Mus musculus [26]): 0.036 µM/kg
- Ratio [27]: 83
- Inhibition (Mus musculus [28]): 3 µM/kg
- Ratio [6]: 1.2
- Ratio [9]: 0.3
- IC50 (Mu-type opioid receptor [11]): 280 nM
- Ratio [29]: 3.1
- Ratio [30]: 3.8
- Ratio [31]: 2.6
